Source: ChEMBL document CHEMBL1140080, “Adamantyl-substituted retinoid-derived molecules that interact with the orphan nuclear receptor small heterodimer partner: effects of replacing the 1-adamantyl or hydroxyl group on inhibition of cancer cell growth, induction of cancer cell apoptosis, and inhibition of SRC homology 2 …” (J Med Chem, 2008)

Legend:
[1] = Induction of apoptosis in human HL60R cells at 0.1 uM after 24 hrs by acridine orange staining; assay type: functional
Outline: (§1)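 KG-1, HL-60R (24 h) or MDA-MB-231 (96 h) cells in 5% FBS medium attached overnight, then were treated with analogue in Me2SO or vehicle (final 0.1% Me2SO). Apoptotic cells were scored by acridine orange staining on at least three replicates. Tested concentrations were 0.1–5.0 μM, plus 25 μM for KG-1.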

[2] = Induction of apoptosis in human HL60R cells at 1.0 uM after 24 hrs by acridine orange staining; assay type: functional; outline: as §1
MDA-MB-231 [3] = assay: Induction of apoptosis in human MDA-MB-231 cells at 1.0 uM after 96 hrs by acridine orange staining; assay type: functional; outline: as §1
MDA-MB-231 [4] = assay: Induction of apoptosis in human MDA-MB-231 cells at 2.0 uM after 96 hrs by acridine orange staining; assay type: functional; outline: as §1
[5] = Growth inhibition of HMVE cells after 72 hrs by alamar blue method; assay type: cell-based; conditions: Homo sapiens
[6] = Growth inhibition of HMVE cells at 0.5 uM after 72 hrs by alamar blue method; assay type: cell-based; conditions: human, HMVE cells; read-out: GI
[7] = Antiproliferative activity against human H292 cells at 10 uM after 72 hrs by MTT assay; assay type: functional; conditions: NCI-H292, 72 h
Outline: (§2)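 Cells attached for 24 h, then exposed 72 h to analogue in Me2SO or Me2SO alone (final Me2SO 0.1%), with media and compound renewed after 48 h. Viable cells were measured by MTS tetrazolium reduction in three replicates. Top concentration tested per compound was 2.5, 5, 10, 20 or 100 μM.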

[8] = molecular target: T1, Tyrosine-protein phosphatase non-receptor type 11 (Homo sapiens, UniProt Q06124); assay: Inhibition of SHP2 overexpressed in human KG1 cells; assay type: cell-based, KG-1
T1 sequence (Q06124 whole entry): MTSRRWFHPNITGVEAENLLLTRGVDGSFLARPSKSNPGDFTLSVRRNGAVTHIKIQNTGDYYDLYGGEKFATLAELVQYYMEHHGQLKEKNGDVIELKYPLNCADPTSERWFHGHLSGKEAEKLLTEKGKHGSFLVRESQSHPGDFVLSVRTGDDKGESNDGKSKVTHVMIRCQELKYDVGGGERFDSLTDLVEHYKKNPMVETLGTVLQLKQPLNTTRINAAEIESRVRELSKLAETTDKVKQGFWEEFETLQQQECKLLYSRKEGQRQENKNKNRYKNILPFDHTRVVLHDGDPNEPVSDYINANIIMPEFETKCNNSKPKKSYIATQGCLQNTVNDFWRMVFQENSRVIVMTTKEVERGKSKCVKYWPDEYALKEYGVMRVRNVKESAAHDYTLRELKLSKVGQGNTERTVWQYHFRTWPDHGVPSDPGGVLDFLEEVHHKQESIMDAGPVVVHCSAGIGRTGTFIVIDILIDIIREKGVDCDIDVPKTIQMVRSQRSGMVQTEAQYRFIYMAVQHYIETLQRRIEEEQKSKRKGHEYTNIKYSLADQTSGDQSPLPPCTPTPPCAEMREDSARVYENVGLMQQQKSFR
Outline: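 Shp-2 PTP activity was measured as hydrolysis of the fluorogenic substrate 6,8-difluoro-4-methylumbelliferyl phosphate in the presence of analogue in Me2SO or Me2SO alone (final concentration 5%).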

KG-1 [9] = assay: Induction of apoptosis in human KG1 cells at 1.0 uM […] by acridine orange staining; assay type: functional
KG-1 [10] = assay: Induction of apoptosis in human KG1 cells at 5.0 uM […] by acridine orange staining; assay type: functional
[11] = Antiproliferative activity against human KG1 AML cells after 48 hrs by MTT assay; assay type: functional, cell-based; conditions: in the assay text read “by hemocytometer cell counting” for “by MTT assay”
Outline: (§3)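 KG-1 cells in 5% FBS medium attached overnight, then treated 48 h with analogue in Me2SO or Me2SO alone (final 0.1%). Cells were harvested and counted by hemocytometer in triplicate wells. Highest concentration evaluated was 5 μM.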

DU-145 [12] = assay: Antiproliferative activity against human DU145 cells after 72 hrs by MTT assay; assay type: functional, cell-based; conditions: DU-145, 72 h; outline: as §2
MDA-MB-231 [13] = assay: Antiproliferative activity against human MDA-MB-231 cells after 72 hrs by MTT assay; assay type: functional, cell-based; conditions: MDA-MB-231, 72 h; outline: as §2
[14] = Antiproliferative activity against human H292 cells after 72 hrs by MTT assay; assay type: functional, cell-based; conditions: NCI-H292, 72 h; outline: as §2
[15] = Antiproliferative activity against human KG1 AML cells at 5 uM after 48 hrs by MTT assay; assay type: functional; conditions: in the assay text read “by hemocytometer cell counting” for “by MTT assay”; outline: as §3
DU-145 [16] = assay: Antiproliferative activity against human DU145 cells at 10 uM after 72 hrs by MTT assay; assay type: functional; conditions: DU-145, 72 h; outline: as §2
MDA-MB-231 [17] = assay: Antiproliferative activity against human MDA-MB-231 cells at 10 uM after 72 hrs by MTT assay; assay type: functional; conditions: MDA-MB-231, 72 h; outline: as §2
[18] = molecular target: T2, Nuclear receptor subfamily 0 group B member 2 (Homo sapiens, UniProt Q15466); assay: Displacement of [5,5'-3H2]AHPN from human recombinant GST-SHP by liquid scintillation counting relative to 3-Cl-AHPC
T2 sequence (Q15466 whole entry): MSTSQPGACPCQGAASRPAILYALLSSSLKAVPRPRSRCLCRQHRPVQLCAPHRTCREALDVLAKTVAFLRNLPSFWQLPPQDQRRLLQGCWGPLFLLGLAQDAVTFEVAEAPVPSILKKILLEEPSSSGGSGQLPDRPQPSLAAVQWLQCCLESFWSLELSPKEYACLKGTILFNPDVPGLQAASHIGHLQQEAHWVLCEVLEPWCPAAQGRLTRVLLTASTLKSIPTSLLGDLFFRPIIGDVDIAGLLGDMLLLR
Outline: (§4)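 Recombinant GST–human SHP was bound to glutathione–Sepharose beads and incubated 2 h with 5 nM [5,5′-3H2]AHPN with or without competitor (1.0, 5.0 or 50 μM). Beads were washed twice and counted. Displacement was expressed relative to 50 μM 3-Cl-AHPC set as 100%.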

[19] = molecular target: T3, Nuclear receptor subfamily 0 group B member 2 (Homo sapiens) (UniProt Q15466); assay: Displacement of [5,5'-3H2]AHPN from human recombinant GST-SHP at 50 uM by liquid scintillation counting relative to 3-Cl-AHPC; outline: as §4
T3 sequence (whole entry): T2 sequence (Q15466 whole entry)

KG-1 [20] = assay: Induction of apoptosis in human KG1 cells after 48 hrs by acridine orange staining; assay type: functional, cell-based; conditions: KG-1, 48 h
KG-1 [21] = assay: Induction of apoptosis in human KG1 cells at 25 uM […] by acridine orange staining; assay type: functional
DU-145 [22] = assay: Antiproliferative activity against human DU145 cells at 5 uM after 72 hrs by MTT assay; assay type: functional; conditions: DU-145, 72 h; outline: as §2
MDA-MB-231 [23] = assay: Antiproliferative activity against human MDA-MB-231 cells at 5 uM after 72 hrs by MTT assay; assay type: functional; conditions: MDA-MB-231, 72 h; outline: as §2
[24] = Antiproliferative activity against human H292 cells at 5 uM after 72 hrs by MTT assay; assay type: functional; conditions: NCI-H292, 72 h; outline: as §2

SMILES | IC50 [8] [µM] | IC50 (DU-145 [12]) [µM] | IC50 (MDA-MB-231 [13]) [µM] | Activity [1] [%] | Activity [2] [%] | Activity (MDA-MB-231 [3]) [%] | Activity (MDA-MB-231 [4]) [%] | IC50 [5] [µM] | inhibition at 72 h, 0.5 µM [6] [%] | Activity (KG-1 [9]) [%] | Activity (KG-1 [10]) [%] | IC50 [11] [µM] | IC50 [14] [µM] | Activity [15] [%] | inhibition at 5 µM (DU-145 [22]) [%] | inhibition at 5 µM (MDA-MB-231 [23]) [%] | inhibition at 5 µM [24] [%] | further results
CC1(C)CC(c2cc(-c3ccc4cc(C(=O)O)ccc4c3)ccc2O)CC(C)(C)C1 |  |  |  | 26 | 60 | 10 | 49 | 0.5 | 50 |  |  |  |  |  |  |  |  | 
Cc1cccc(C)c1-c1cc(-c2ccc(/C=C/C(=O)O)cc2Cl)ccc1O | 19.9 | > 10 | > 10 |  |  |  |  |  |  | 0 | 0 | > 5 | > 10 | 0 |  |  |  | inhibition at 10 µM [7]: 0%; inhibition at 10 µM (DU-145 [16]): 4%; inhibition at 10 µM (MDA-MB-231 [17]): 0%
O=C(O)c1ccc2c(Cl)c(-c3ccc(O)c(C45CC6CC(CC(C6)C4)C5)c3)ccc2c1 |  |  |  | 62 | 94 | 21 | 41 | > 0.5 | 45 |  |  |  |  |  |  |  |  | 
CC(=O)Nc1ccc(-c2ccc(/C=C/C(=O)O)cc2Cl)cc1C12CC3CC(CC(C3)C1)C2 | 4.55 | 5 | > 5 |  |  |  |  |  |  | 3 | 7 | > 5 | > 5 | 25 | 8 | -5 | 13 | Activity [19]: 47%
CC1=C(/C=C/C(C)=C/C=C/C(C)=C/C(=O)O)C(C)(C)CCC1 [TRETINOIN] |  |  |  | 0 | 0 | 0 | 0 | > 0.5 | 10 |  |  |  |  |  |  |  |  | 

Now from value to compound, other results behind:

IC50 [8] [µM] | IC50 (DU-145 [12]) [µM] | IC50 (MDA-MB-231 [13]) [µM] | SMILES | Activity [1] [%] | Activity [2] [%] | Activity (MDA-MB-231 [3]) [%] | Activity (MDA-MB-231 [4]) [%] | IC50 [5] [µM] | inhibition at 72 h, 0.5 µM [6] [%] | Activity (KG-1 [9]) [%] | Activity (KG-1 [10]) [%] | IC50 [11] [µM] | IC50 [14] [µM] | Activity [15] [%] | inhibition at 5 µM (DU-145 [22]) [%] | inhibition at 5 µM (MDA-MB-231 [23]) [%] | inhibition at 5 µM [24] [%] | further results
2.27 | > 5 | > 5 | CC12CC3CC(C)(C1)CC(c1cc(-c4ccc(/C=C/C(=O)O)cc4Cl)ccc1O)(C3)C2 |  |  |  |  |  |  | 0 | 0 | > 5 | 3.6 | 0 | 23 | 7 | 66 | IC50 [18]: 0.5 µM; Activity [19]: 103%; IC50 (KG-1 [20]): 13.5 µM; Activity (KG-1 [21]): 83%
6.4 | 8 | > 5 | CC1(c2cc(-c3ccc(/C=C/C(=O)O)cc3Cl)ccc2O)CCCCC1 |  |  |  |  |  |  | 0 | 0 | > 5 | 3.9 | 0 | 32 | 9 | 63 | 
0.45 | > 10 | > 10 | CC(C)(C)C#Cc1cc(-c2ccc(/C=C/C(=O)O)cc2Cl)ccc1O |  |  |  |  |  |  | 0 | 0 | > 5 | > 10 | 22 |  |  |  | inhibition at 10 µM [7]: 14%; inhibition at 10 µM (DU-145 [16]): 13%; inhibition at 10 µM (MDA-MB-231 [17]): 4%
